Laboratory results published in ChEMBL document CHEMBL1255409, “In vitro activity of ceftaroline against 623 diverse strains of anaerobic bacteria” (2010).
Converted amounts (≈) assume the structure as drawn.

Columns and labels:
[1] = system: Parabacteroides distasonis; assay: Antimicrobial activity against Bacteroides distasonis under anaerobic conditions after 44 hrs by CLSI-M11-47 protocol based agar dilution method; type: functional
Summary of the method: (§1)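 Reference agar dilution per CLSI M11-A7 with plates made on test day. Clinical isolates were stored at −70°C in 20% skim milk, subcultured twice, and 48-h cell paste was suspended in brucella broth to 0.5 McFarland. About 10^5 CFU/spot was applied with a Steers replicator. Plates were incubated 44 h at 37°C anaerobically. MIC was the lowest concentration giving complete inhibition or marked growth reduction versus the drug-free control.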

[2] = system: Bacteroides fragilis; assay: Antimicrobial activity against Bacteroides fragilis spp. under anaerobic conditions after 44 hrs by CLSI-M11-47 protocol based agar dilution method; type: functional; summary of the method: as §1
[3] = system: Hoylesella loescheii; assay: Antimicrobial activity against Prevotella loescheii under anaerobic conditions after 44 hrs by CLSI-M11-47 protocol based agar dilution method; type: functional
Summary of the method: (§2)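 Clinical isolates were stored at −70°C in 20% skim milk and identified phenotypically or by partial 16S rRNA sequencing. Each strain was subcultured twice from frozen stock. Cell paste from 48-h cultures was suspended in brucella broth to a 0.5 McFarland standard. About 10^5 CFU per spot were applied by Steers replicator to agar dilution plates prepared on the day of testing. Plates were incubated 44 h at 37°C in an anaerobic chamber. MIC was taken as the lowest concentration giving complete inhibition or marked reduction of growth versus the drug-free control.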

[4] = system: Gemella morbillorum; assay: Antimicrobial activity against Gemella morbillorum under anaerobic conditions after 44 hrs by CLSI-M11-47 protocol based agar dilution method; type: functional; summary of the method: as §2
[5] = system: Fusobacterium mortiferum; assay: Antimicrobial activity against Fusobacterium mortiferum under anaerobic conditions after 44 hrs by CLSI-M11-47 protocol based agar dilution method; type: functional; summary of the method: as §1
[6] = system: Cutibacterium acnes; assay: Antimicrobial activity against Propionibacterium acnes under anaerobic conditions after 44 hrs by CLSI-M11-47 protocol based agar dilution method; type: functional; summary of the method: as §2
[7] = system: Prevotella nanceiensis; assay: Antimicrobial activity against Prevotella nanceiensis under anaerobic conditions after 44 hrs by CLSI-M11-47 protocol based agar dilution method; type: functional; conditions: Hoylesella nanceiensis; summary of the method: as §2
[8] = system: Anaerococcus tetradius; assay: Antimicrobial activity against Anaerococcus tetradius under anaerobic conditions after 44 hrs by CLSI-M11-47 protocol based agar dilution method; type: functional; summary of the method: as §1
[9] = system: Prevotella buccae; assay: Antimicrobial activity against Prevotella buccae under anaerobic conditions after 44 hrs by CLSI-M11-47 protocol based agar dilution method; type: functional; conditions: Segatella buccae; summary of the method: as §2
[10] = system: Solobacterium moorei; assay: Antimicrobial activity against Solobacterium moorei under anaerobic conditions after 44 hrs by CLSI-M11-47 protocol based agar dilution method; type: functional; summary of the method: as §2
[11] = system: Parvimonas micra; assay: Antimicrobial activity against Parvimonas micra under anaerobic conditions after 44 hrs by CLSI-M11-47 protocol based agar dilution method; type: functional; summary of the method: as §2
[12] = system: Phocaeicola vulgatus; assay: Antimicrobial activity against Bacteroides vulgatus under anaerobic conditions after 44 hrs by CLSI-M11-47 protocol based agar dilution method; type: functional; summary of the method: as §1
[13] = system: Actinomyces neuii subsp. anitratus; assay: Antimicrobial activity against Actinomyces neuii subsp. anitratus under anaerobic conditions after 44 hrs by CLSI-M11-47 protocol based agar dilution method; type: functional, Winkia neuii subsp. anitrata; conditions: Winkia neuii; summary of the method: as §1
[14] = system: Fusobacterium nucleatum; assay: Antimicrobial activity against Fusobacterium nucleatum under anaerobic conditions after 44 hrs by CLSI-M11-47 protocol based agar dilution method; type: functional; summary of the method: as §2
[15] = system: Prevotella denticola; assay: Antimicrobial activity against Prevotella denticola under anaerobic conditions after 44 hrs by CLSI-M11-47 protocol based agar dilution method; type: functional; summary of the method: as §2
[16] = system: Bacteroides uniformis; assay: Antimicrobial activity against Bacteroides uniformis under anaerobic conditions after 44 hrs by CLSI-M11-47 protocol based agar dilution method; type: functional; summary of the method: as §1
[17] = system: Clostridium celerecrescens; assay: Antimicrobial activity against Clostridium celerecrescens under anaerobic conditions after 44 hrs by CLSI-M11-47 protocol based agar dilution method; type: functional; conditions: Lacrimispora celerecrescens; summary of the method: as §1
[18] = system: Eubacterium contortum; assay: Antimicrobial activity against Eubacterium contortum under anaerobic conditions after 44 hrs by CLSI-M11-47 protocol based agar dilution method; type: functional; conditions: Faecalicatena contorta; summary of the method: as §1
[19] = system: Peptostreptococcus anaerobius; assay: Antimicrobial activity against Peptostreptococcus anaerobius under anaerobic conditions after 44 hrs by CLSI-M11-47 protocol based agar dilution method; type: functional; summary of the method: as §2
[20] = system: Lacrimispora sphenoides; assay: Antimicrobial activity against Clostridium sphenoides under anaerobic conditions after 44 hrs by CLSI-M11-47 protocol based agar dilution method; type: functional; summary of the method: as §1
[21] = system: Prevotella bivia; assay: Antimicrobial activity against Prevotella bivia under anaerobic conditions after 44 hrs by CLSI-M11-47 protocol based agar dilution method; type: functional; summary of the method: as §2
[22] = system: Clostridium hylemonae; assay: Antimicrobial activity against Clostridium hylemonae under anaerobic conditions after 44 hrs by CLSI-M11-47 protocol based agar dilution method; type: functional; summary of the method: as §1
[23] = system: Porphyromonas somerae; assay: Antimicrobial activity against Porphyromonas somerae under anaerobic conditions after 44 hrs by CLSI-M11-47 protocol based agar dilution method; type: functional; summary of the method: as §2
[24] = system: Clostridium paraputrificum; assay: Antimicrobial activity against Clostridium paraputrificum under anaerobic conditions after 44 hrs by CLSI-M11-47 protocol based agar dilution method; type: functional; summary of the method: as §1
[25] = system: Slackia exigua; assay: Antimicrobial activity against Slackia exigua under anaerobic conditions after 44 hrs by CLSI-M11-47 protocol based agar dilution method; type: functional; summary of the method: as §2
[26] = system: Lacticaseibacillus rhamnosus; assay: Antimicrobial activity against Lactobacillus rhamnosus under anaerobic conditions after 44 hrs by CLSI-M11-47 protocol based agar dilution method; type: functional; summary of the method: as §2
[27] = system: Anaerococcus octavius; assay: Antimicrobial activity against Anaerococcus octavius under anaerobic conditions after 44 hrs by CLSI-M11-47 protocol based agar dilution method; type: functional; summary of the method: as §1
[28] = system: [Clostridium] innocuum; assay: Antimicrobial activity against Clostridium […] under anaerobic conditions after 44 hrs by CLSI-M11-47 protocol based agar dilution method; type: functional; summary of the method: as §1
[29] = system: Clostridium cadaveris; assay: Antimicrobial activity against Clostridium cadaveris under anaerobic conditions after 44 hrs by CLSI-M11-47 protocol based agar dilution method; type: functional; summary of the method: as §1
[30] = system: Paeniclostridium sordellii; assay: Antimicrobial activity against Clostridium sordellii under anaerobic conditions after 44 hrs by CLSI-M11-47 protocol based agar dilution method; type: functional; conditions: Paraclostridium sordellii; summary of the method: as §1
[31] = system: Eubacterium saburreum; assay: Antimicrobial activity against Eubacterium saburreum under anaerobic conditions after 44 hrs by CLSI-M11-47 protocol based agar dilution method; type: functional; conditions: Lachnoanaerobaculum saburreum; summary of the method: as §1
[32] = system: Prevotella oris; assay: Antimicrobial activity against Prevotella oris under anaerobic conditions after 44 hrs by CLSI-M11-47 protocol based agar dilution method; type: functional; conditions: Segatella oris; summary of the method: as §2

CCC[C@@H]1C[C@@H](C(=O)N[C@@H]([C@H]2O[C@H](SC)[C@H](O)[C@@H](O)[C@H]2O)[C@H](C)Cl)N(C)C1 [CLINDAMYCIN]
MIC50 [1]: 4 µg/mL (≈ 9.41 µM)
MIC90 [1]: > 128 µg/mL
MIC50 [2]: 4 µg/mL (≈ 9.41 µM)
MIC90 [2]: > 128 µg/mL
MIC50 [3]: ≤ 0.03 µg/mL
MIC90 [3]: 128 µg/mL (≈ 301 µM)
MIC50 [4]: 0.125 µg/mL (≈ 0.294 µM)
MIC90 [4]: 64 µg/mL (≈ 151 µM)
MIC50 [5]: 0.06 µg/mL (≈ 0.141 µM)
MIC90 [5]: 1 µg/mL (≈ 2.35 µM)
MIC50 [6]: 0.125 µg/mL (≈ 0.294 µM)
MIC90 [6]: 0.125 µg/mL (≈ 0.294 µM)
MIC50 [7]: ≤ 0.03 µg/mL
MIC90 [7]: 128 µg/mL (≈ 301 µM)
MIC50 [8]: 0.5 µg/mL (≈ 1.18 µM)
MIC90 [8]: 128 µg/mL (≈ 301 µM)
MIC50 [9]: ≤ 0.03 µg/mL
MIC90 [9]: > 128 µg/mL
MIC50 [10]: 0.06 µg/mL (≈ 0.141 µM)
MIC90 [10]: 2 µg/mL (≈ 4.71 µM)
MIC50 [11]: 0.25 µg/mL (≈ 0.588 µM)
MIC90 [11]: 16 µg/mL (≈ 37.6 µM)
MIC50 [12]: 4 µg/mL (≈ 9.41 µM)
MIC90 [12]: > 128 µg/mL
MIC50 [13]: 0.06 µg/mL (≈ 0.141 µM)
MIC90 [13]: 128 µg/mL (≈ 301 µM)
MIC50 [14]: 0.06 µg/mL (≈ 0.141 µM)
MIC90 [14]: 0.06 µg/mL (≈ 0.141 µM)
MIC50 [15]: ≤ 0.03 µg/mL
MIC90 [15]: 128 µg/mL (≈ 301 µM)
MIC50 [16]: 4 µg/mL (≈ 9.41 µM)
MIC90 [16]: > 128 µg/mL
MIC50 [17]: 2 µg/mL (≈ 4.71 µM)
MIC90 [17]: 128 µg/mL (≈ 301 µM)
MIC50 [18]: 0.06 µg/mL (≈ 0.141 µM)
MIC90 [18]: 2 µg/mL (≈ 4.71 µM)
MIC50 [19]: ≤ 0.03 µg/mL
MIC90 [19]: 0.25 µg/mL (≈ 0.588 µM)
MIC50 [20]: 2 µg/mL (≈ 4.71 µM)
MIC90 [20]: 128 µg/mL (≈ 301 µM)
MIC50 [21]: ≤ 0.03 µg/mL
MIC90 [21]: > 128 µg/mL
MIC50 [22]: 2 µg/mL (≈ 4.71 µM)
MIC90 [22]: 128 µg/mL (≈ 301 µM)
MIC50 [23]: ≤ 0.03 µg/mL
MIC90 [23]: > 128 µg/mL
MIC50 [24]: 2 µg/mL (≈ 4.71 µM)
MIC90 [24]: 128 µg/mL (≈ 301 µM)
MIC50 [25]: 0.06 µg/mL (≈ 0.141 µM)
MIC90 [25]: 2 µg/mL (≈ 4.71 µM)
MIC50 [26]: 1 µg/mL (≈ 2.35 µM)
MIC90 [26]: 2 µg/mL (≈ 4.71 µM)
MIC50 [27]: 0.125 µg/mL (≈ 0.294 µM)
MIC90 [27]: 64 µg/mL (≈ 151 µM)
MIC50 [28]: 0.5 µg/mL (≈ 1.18 µM)
MIC90 [28]: > 128 µg/mL
MIC50 [29]: 2 µg/mL (≈ 4.71 µM)
MIC90 [29]: 128 µg/mL (≈ 301 µM)
MIC50 [30]: 2 µg/mL (≈ 4.71 µM)
MIC90 [30]: 128 µg/mL (≈ 301 µM)
MIC50 [31]: 0.06 µg/mL (≈ 0.141 µM)
MIC90 [31]: 2 µg/mL (≈ 4.71 µM)
MIC50 [32]: ≤ 0.03 µg/mL
MIC90 [32]: 128 µg/mL (≈ 301 µM)
